Source: PubChem BioAssay (several laboratories)
Hits are enriched below; roughly 4% of the tested compounds scored in any of these assays.
PHOSPHO1 inh: blocks human PHOSPHO1 phosphatase activity | Q8TCT1 | recombinant PHOSPHO1, absorbance phosphatase assay | inhibition, % at 13.3 µM | hit rate 1.1% among 290,000 | AID 1565; in the data active = inhibition above about 60%
KCNQ1 pot: human KCNQ1 channel potentiation or activation; B-score at 10 µM; hit rate 0.35% among 310,000; P51787; CHO-K1 KCNQ1, thallium flux FluxOR fluorescence; hits give high values; AID 2648;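 active = fluorescence ratio B-score, a plate-corrected score, at least three library SD, with initial intensity B-score within 5 SD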
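assay system = CHO-K1 cells stably expressing KCNQ1 | medium = assay buffer, equal DMSO in all wells | timing = 37 °C overnight plating, 90-min dark dye load, 20-min compound pretreatment | measured by = kinetic FluxOR thallium fluorescence, 10-s 1-Hz baseline, 110-s post-stimulus read | measure = fluorescence change relative to baseline, converted to B score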
KCNQ1 block: blocks the human KCNQ1 potassium channel; hit rate 1.3% among 310,000; AID 2642; B-score at 10 µM; CHO-K1 KCNQ1, FluxOR thallium flux fluorescence; hits give high values;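 active = compounds whose thallium flux B-score, printed positive for inhibition, exceeds three library SD while starting fluorescence stays within three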;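 note: channel opened by potassium depolarization with thallium stimulus after 20 min compound exposure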
KCNK3 block: human KCNK3 channel inhibition, primary screen. B-score at 10 µM. O14649. hit rate 0.84% among 340,000. CHO-KCNK3 thallium flux, FluxOR fluorescence; hits give low values;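 active = B-score under library mean minus 4 SD, starting fluorescence ratio at most library mean plus 5 SD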;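 note: more negative B-score means stronger inhibition of thallium flux through KCNK3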
hERG protect: compounds protecting human hERG from proarrhythmic drug block. Q12809. CHO-hERG, FluxOR thallium flux, dofetilide IC70 present. activation (rescue from dofetilide block), less the hit threshold, % at 10 µM. hit rate 0.51% among 310,000;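 active = activation above the mean of controls blocked by dofetilide plus 5 SD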;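 note: thallium influx through hERG after potassium depolarization seen as dye fluorescence rise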
KCNK9 block: human KCNK9 channel inhibition. Q9NPC2. HEK293 KCNK9, FluxOR thallium flux fluorescence; hits give low values. B-score at 10 µM. hit rate 1.2% among 310,000. AID 488922;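 active = ratio B-score over 3 SD below the library mean, with starting fluorescence within 5 SD of its mean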;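 note: negative B-score means less thallium flux so channel inhibition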
KCNK9 block conf: confirmation of human KCNK9 potassium channel inhibitors; shares compounds with KCNK9 block; HEK293 KCNK9 cells, FluxOR thallium flux fluorescence; inhibition, % at 10 µM; hit rate 43% among 4,900; AID 492992;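 active = thallium signal inhibited by more than 5 SD of the compound-free buffer control wells, on both duplicate plates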;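 note: 0% = assay buffer control wells without compound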
Kir2-1 spec: tests whether KCNK9 modulators also affect mouse Kir2.1; inhibition, % at 10 µM; shares compounds with KCNK9 block; hit rate 4% among 4,900; Kir2.1 cells, FluxOR thallium flux fluorescence; AID 492993;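 active = thallium signal drop more than 5 SD beyond the mean of the no-compound control wells, seen in both duplicate plates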;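 note: signal is fluorescence rise after thallium addition divided by baseline fluorescence; plate controls were assay buffer only for no effect and full block by chlorpromazine control for full effect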
Target sequence (P35561 whole entry, looked up): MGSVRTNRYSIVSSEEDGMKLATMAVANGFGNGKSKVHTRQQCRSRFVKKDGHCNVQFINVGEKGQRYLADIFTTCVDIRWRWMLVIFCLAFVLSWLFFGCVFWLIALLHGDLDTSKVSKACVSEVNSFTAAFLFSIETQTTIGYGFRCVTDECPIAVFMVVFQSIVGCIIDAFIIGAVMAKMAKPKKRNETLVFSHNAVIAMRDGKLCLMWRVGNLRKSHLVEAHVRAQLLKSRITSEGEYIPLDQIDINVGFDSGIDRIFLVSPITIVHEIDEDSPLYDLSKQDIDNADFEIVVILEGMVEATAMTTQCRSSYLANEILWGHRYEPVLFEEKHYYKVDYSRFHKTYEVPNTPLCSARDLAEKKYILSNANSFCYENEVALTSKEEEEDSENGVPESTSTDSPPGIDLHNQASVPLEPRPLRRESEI
HEK293 Tl ctr: non-induced cell nonspecific activity of KCNK9 modulators; shares compounds with KCNK9 block; non-induced KCNK9-HEK293, FluxOR thallium flux; hit rate 40% among 4,900; inhibition, % at 10 µM;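 active = thallium signal drop beyond 5 SD of the untreated control mean, on both duplicate plates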;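 note: plate controls were buffer only IC0 wells for no effect and SID17386958 at its maximal inhibitory level for full effect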
Numbers without * were called inactive; i = inactive; . = not tested or not shown.

SMILES	PHOSPHO1 inh	KCNQ1 pot	KCNQ1 block	KCNK3 block	hERG protect	KCNK9 block	KCNK9 block conf	Kir2-1 spec	HEK293 Tl ctr
C/C(=N/Nc1nc(C)cc(C)n1)c1ccc(Br)cc1	3.1	i	i	i	-7.8	i	.	.	.
C=C(C)CSc1nc2sc3c(c2c(=O)n1C1CCCCC1)CCN(C)C3	15.7	i	i	i	-17.6	i	.	.	.
O=C(Nc1ccnn1C1CCN(Cc2cc3ccccc3[nH]2)CC1)C1CCOC1 (configuration not stated)	7.6	i	i	i	-11.2	i	.	.	.
CCOC(=O)Cn1nnnc1C(C(C)C)N(Cc1cccs1)Cc1cc2cc(C)ccc2[nH]c1=O (configuration not stated)	28.0	i	i	i	-11.9	i	.	.	.
Cc1ccc(N=C(NOCc2ccc(Cl)cc2Cl)c2nonc2N)c(C)c1	-4.2	i	i	i	-2.7	-16.1*	77.0%*	i	45.5%*
CC(C)C(C)NC(=O)COc1ccc(OCc2ccccc2)cc1 (configuration not stated)	-3.9	i	i	i	-11.4	i	.	.	.
COc1cccc(-c2nc(C(N)=O)c3[nH]c(=O)n(-c4ccccc4)c3n2)c1OC	-12.8	i	i	i	-15.7	i	.	.	.
Cc1ccc(S(=O)(=O)c2nnn3c2nc(Nc2cccc(C)c2)c2ccccc23)cc1	-2.4	i	i	i	-2.9	i	.	.	.
CCOc1ccc(N2C(=O)CC(Sc3ncccn3)C2=O)cc1 (configuration not stated)	5.5	i	i	i	-2.1	i	.	.	.
NC(=O)Cn1c(S(=O)(=O)Cc2ccccc2)nc2ccccc21	.	i	i	i	-3.6	i	.	.	.
CC(C)c1ccc(CN2CCN(S(=O)(=O)c3ccc(Cl)s3)CC2)cc1	.	.	.	i	.	.	.	.	.
O=C(NCC1CCCO1)c1csc(Nc2cccc3ccccc23)n1 (configuration not stated)	1.2	i	i	i	-7.2	-9.19*	42.0%*	i	i
Cc1ccccc1NC(=O)Cc1nc(COC(=O)c2ccc(S(C)(=O)=O)c([N+](=O)[O-])c2)cs1	.	.	.	i	.	.	.	.	.
Cc1cc(C)nc(SCC(=O)Nc2nc(-c3ccccc3)c(-c3ccccc3)o2)n1	-18.9	i	i	i	-16.9	i	.	.	.
CCC[C@@H]1CCCO[C@@](C(=O)NCc2ccc(S(C)(=O)=O)cc2)(C(F)(F)F)C1	.	i	i	i	-3.1	i	.	.	.
CCOc1ccc(NC(=O)CN(C)c2nnnn2-c2ccccc2)cc1OCC	16.3	i	i	i	-13.5	i	.	.	.
CCOC(=O)c1ccc(NC(=O)CCC(CC)C(=O)O)cc1 (configuration not stated)	-41.5	i	i	i	-9.8	i	.	.	.
COc1ccccc1/C=C(/CC(=O)NCc1ccc(F)cc1)c1nc2ccccc2s1	-40.1	i	i	i	-9.0	-16.2*	65.5%*	i	36.5%*
CC(C)(C)c1ccc(CN(Cc2ccco2)Cc2nnnn2C2CCCC2)cc1	42.0	i	6*	i	-24.5	-14*	62.0%*	i	49.0%*
C=C1CCC2C(C)(C)[C@H](O)CC[C@@]2(C)[C@@H]1COc1cc(=O)oc2ccccc12 (some centres not stated)	35.3	i	i	i	-18.6	-13.4*	59.5%*	i	25.5%*
Cc1ccc(C)c(N2CCN(C(=O)c3ccc(CS(=O)Cc4cccc(Cl)c4)o3)CC2)c1 (configuration not stated)	29.3	i	i	i	-14.2	i	i	i	i
CC1(c2ccc(OC(F)F)cc2)NC(=O)N(CC(=O)Nc2ccc3c(c2)OCO3)C1=O (configuration not stated)	-3.3	13*	i	i	-16.1	-9.8*	i	i	31.0%*
